In ChEMBL document CHEMBL1833812, “Synthesis, biological evaluation, and automated docking of constrained analogues of the opioid peptide H-Dmt-D-Ala-Phe-Gly-NH₂ using the 4- or 5-methyl substituted 4-amino-1,2,4,5-tetrahydro-2-benzazepin-3-one scaffold” (J Med Chem, 2011):

Organism: Rattus norvegicus
Test: Selectivity ratio of Ki of rat brain delta-type opioid receptor to Ki of rat brain Mu-type opioid receptor

Q: For `Cc1cc(O)cc(C)c1C[C@H](N)C(=O)N[C@H](C)C(=O)N[C@H]1C(=O)N(CC(N)=O)Cc2ccccc2[C@H]1C`, which Ratio Ki is on record?
A: Its Ratio Ki is 1220.

Q: `Cc1cc(O)cc(C)c1C[C@H](N)C(=O)N[C@H](C)C(=O)N[C@@H]1C(=O)N(CC(N)=O)Cc2ccccc2[C@H]1C` was tested. Which Ratio Ki did it give?
A: The Ratio Ki was 51.

Q: For `Cc1cc(O)cc(C)c1C[C@H](N)C(=O)N[C@H](C)C(=O)N[C@]1(C)Cc2ccccc2CN(CC(N)=O)C1=O`, which Ratio Ki is on record?
A: The Ratio Ki was 210.

Q: How did the Ratio Ki turn out when `Cc1cc(O)cc(C)c1C[C@H](N)C(=O)N[C@H](C)C(=O)N[C@H]1Cc2ccccc2CN(CC(N)=O)C1=O` was run?
A: Its Ratio Ki is 51.

Q: Which Ratio Ki does the source give for `Cc1cc(O)cc(C)c1C[C@H](N)C(=O)N[C@H](C)C(=O)N[C@@H]1Cc2ccccc2CN(CC(N)=O)C1=O` here?
A: The Ratio Ki was 1020.

Q: With `Cc1cc(O)cc(C)c1C[C@H](N)C(=O)N[C@H](C)C(=O)N[C@@]1(C)Cc2ccccc2CN(CC(N)=O)C1=O` as the molecule, how does the Ratio Ki read?
A: Its Ratio Ki is 187.

Q: With `Cc1cc(O)cc(C)c1C[C@H](N)C(=O)N[C@H](C)C(=O)N[C@@H]1C(=O)N(CC(N)=O)Cc2ccccc2[C@@H]1C` as the molecule, how does the Ratio Ki read?
A: The Ratio Ki was 68.

Q: For `Cc1cc(O)cc(C)c1C[C@H](N)C(=O)N[C@H](C)C(=O)N[C@H]1C(=O)N(CC(N)=O)Cc2ccccc2[C@@H]1C`, which Ratio Ki is on record?
A: The Ratio Ki was 960.

These molecules were tested against Delta-type opioid receptor (Rattus norvegicus, UniProt P33533) (assay: Displacement of [3H]Ile-deltorphin-2 from rat brain delta-type opioid receptor by liquid scintillation counting).
Delta-type opioid receptor (Rattus norvegicus, UniProt P33533), sequence (P33533 whole entry): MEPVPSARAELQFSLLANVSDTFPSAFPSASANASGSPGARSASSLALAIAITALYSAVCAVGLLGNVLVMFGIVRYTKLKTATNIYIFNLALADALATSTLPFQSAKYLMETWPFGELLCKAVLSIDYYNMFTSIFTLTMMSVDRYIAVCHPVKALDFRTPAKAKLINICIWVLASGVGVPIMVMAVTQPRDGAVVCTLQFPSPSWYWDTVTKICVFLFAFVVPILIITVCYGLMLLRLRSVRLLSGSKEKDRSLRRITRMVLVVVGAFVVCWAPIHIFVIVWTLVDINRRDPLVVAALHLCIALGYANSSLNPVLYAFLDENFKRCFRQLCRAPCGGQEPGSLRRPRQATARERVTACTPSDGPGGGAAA
Outline: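 Wistar male rat (250–300 g) brain membranes, 0.2–0.4 mg protein/tube, 2 nM [3H]Ile5,6-deltorphin-2 plus 0.25 mg BSA/tube, competitor 10^-11–10^-5 M, 50 mM Tris-HCl pH 7.4, 45 min at 35 °C. GF/B filtration, ice-cold Tris washes, scintillation counting. Nonspecific binding with 10 μM naloxone; duplicates, one/two-site competition fit for Ki.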

Q: With `Cc1cc(O)cc(C)c1C[C@H](N)C(=O)N[C@H](C)C(=O)N[C@H]1C(=O)N(CC(N)=O)Cc2ccccc2[C@H]1C` as the molecule, how does the Ki read?
A: Its Ki is 490 nM.

Q: `Cc1cc(O)cc(C)c1C[C@H](N)C(=O)N[C@H](C)C(=O)N[C@@H]1C(=O)N(CC(N)=O)Cc2ccccc2[C@H]1C` was tested. Which Ki did it give?
A: The Ki was 720 nM.

Q: Which Ki does the source give for `Cc1cc(O)cc(C)c1C[C@H](N)C(=O)N[C@H](C)C(=O)N[C@]1(C)Cc2ccccc2CN(CC(N)=O)C1=O` here?
A: The Ki was 63 nM.

Q: For `Cc1cc(O)cc(C)c1C[C@H](N)C(=O)N[C@H](C)C(=O)N[C@H]1Cc2ccccc2CN(CC(N)=O)C1=O`, which Ki is on record?
A: Its Ki is 2.4 nM.

Q: Which Ki does the source give for `Cc1cc(O)cc(C)c1C[C@H](N)C(=O)N[C@H](C)C(=O)N[C@@H]1Cc2ccccc2CN(CC(N)=O)C1=O` here?
A: Its Ki is 337 nM.

Q: For `Cc1cc(O)cc(C)c1C[C@H](N)C(=O)N[C@H](C)C(=O)N[C@@]1(C)Cc2ccccc2CN(CC(N)=O)C1=O`, which Ki is on record?
A: Its Ki is 859 nM.

Q: Which Ki does the source give for `Cc1cc(O)cc(C)c1C[C@H](N)C(=O)N[C@H](C)C(=O)N[C@@H]1C(=O)N(CC(N)=O)Cc2ccccc2[C@@H]1C` here?
A: The Ki was 1.7 nM.

Q: Which Ki does the source give for `Cc1cc(O)cc(C)c1C[C@H](N)C(=O)N[C@H](C)C(=O)N[C@H]1C(=O)N(CC(N)=O)Cc2ccccc2[C@@H]1C` here?
A: Its Ki is 24 nM.

These molecules were tested against T1, Mu-type opioid receptor (Rattus norvegicus, UniProt P33535) (assay: Agonist activity at rat brain mu-opioid receptor assessed as [35S]GTPgammaS binding by liquid scintillation counting).
T1 sequence (P33535 whole entry): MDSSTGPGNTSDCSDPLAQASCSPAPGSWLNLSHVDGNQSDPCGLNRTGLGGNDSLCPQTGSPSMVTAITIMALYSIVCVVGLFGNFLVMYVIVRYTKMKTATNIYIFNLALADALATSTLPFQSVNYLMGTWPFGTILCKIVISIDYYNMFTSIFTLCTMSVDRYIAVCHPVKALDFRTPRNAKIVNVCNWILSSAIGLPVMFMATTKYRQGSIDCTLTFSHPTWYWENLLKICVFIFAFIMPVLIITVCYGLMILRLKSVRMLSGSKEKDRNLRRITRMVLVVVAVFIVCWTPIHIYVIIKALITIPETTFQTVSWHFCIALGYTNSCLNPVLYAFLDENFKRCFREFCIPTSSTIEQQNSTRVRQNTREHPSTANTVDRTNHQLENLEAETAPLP
Assay type: functional
Outline: (§1)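 Rat brain membranes (15 μg protein/tube) with 0.05 nM [35S]GTPγS and opioids 10^-10–10^-5 M, plus 30 μM GDP, 100 mM NaCl, 3 mM MgCl2, 1 mM EGTA in 50 mM Tris-HCl pH 7.4, 60 min at 30 °C. Started by protein, stopped with ice-cold buffer and GF/B filtration, scintillation counted. Nonspecific binding with 10 μM unlabeled GTPγS; stimulation as % of specific binding over basal (no opioid).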

Q: With `Cc1cc(O)cc(C)c1C[C@H](N)C(=O)N[C@H](C)C(=O)N[C@H]1C(=O)N(CC(N)=O)Cc2ccccc2[C@H]1C` as the molecule, how does the EC50 read?
A: The EC50 was 184 nM.

Q: `Cc1cc(O)cc(C)c1C[C@H](N)C(=O)N[C@H](C)C(=O)N[C@@H]1C(=O)N(CC(N)=O)Cc2ccccc2[C@H]1C` was tested. Which EC50 did it give?
A: Its EC50 is 685 nM.

Q: How did the EC50 turn out when `Cc1cc(O)cc(C)c1C[C@H](N)C(=O)N[C@H](C)C(=O)N[C@]1(C)Cc2ccccc2CN(CC(N)=O)C1=O` was run?
A: Its EC50 is 288 nM.

Q: Which EC50 does the source give for `Cc1cc(O)cc(C)c1C[C@H](N)C(=O)N[C@H](C)C(=O)N[C@H]1Cc2ccccc2CN(CC(N)=O)C1=O` here?
A: Its EC50 is 18 nM.

Q: For `Cc1cc(O)cc(C)c1C[C@H](N)C(=O)N[C@H](C)C(=O)N[C@@H]1Cc2ccccc2CN(CC(N)=O)C1=O`, which EC50 is on record?
A: The EC50 was 64.2 nM.

Q: With `Cc1cc(O)cc(C)c1C[C@H](N)C(=O)N[C@H](C)C(=O)N[C@@]1(C)Cc2ccccc2CN(CC(N)=O)C1=O` as the molecule, how does the EC50 read?
A: The EC50 was 941 nM.

Q: For `Cc1cc(O)cc(C)c1C[C@H](N)C(=O)N[C@H](C)C(=O)N[C@@H]1C(=O)N(CC(N)=O)Cc2ccccc2[C@@H]1C`, which EC50 is on record?
A: Its EC50 is 36 nM.

Q: Which EC50 does the source give for `Cc1cc(O)cc(C)c1C[C@H](N)C(=O)N[C@H](C)C(=O)N[C@H]1C(=O)N(CC(N)=O)Cc2ccccc2[C@@H]1C` here?
A: The EC50 was 9.3 nM.

The molecules below were run against Mu-type opioid receptor (Rattus norvegicus) (UniProt P33535) (assay: Agonist activity at rat brain Mu-type opioid receptor assessed as [35S]GTPgammaS binding by liquid scintillation counting relative to control).
Mu-type opioid receptor (Rattus norvegicus), sequence (P33535 whole entry): as above
Assay type: functional
Outline: as §1

Q: `Cc1cc(O)cc(C)c1C[C@H](N)C(=O)N[C@H](C)C(=O)N[C@H]1C(=O)N(CC(N)=O)Cc2ccccc2[C@H]1C` was tested. Which Emax did it give?
A: The Emax was 167%.

Q: How did the Emax turn out when `Cc1cc(O)cc(C)c1C[C@H](N)C(=O)N[C@H](C)C(=O)N[C@@H]1C(=O)N(CC(N)=O)Cc2ccccc2[C@H]1C` was run?
A: Its Emax is 130%.

Q: For `Cc1cc(O)cc(C)c1C[C@H](N)C(=O)N[C@H](C)C(=O)N[C@]1(C)Cc2ccccc2CN(CC(N)=O)C1=O`, which Emax is on record?
A: The Emax was 154%.

Q: With `Cc1cc(O)cc(C)c1C[C@H](N)C(=O)N[C@H](C)C(=O)N[C@H]1Cc2ccccc2CN(CC(N)=O)C1=O` as the molecule, how does the Emax read?
A: Its Emax is 161%.

Q: `Cc1cc(O)cc(C)c1C[C@H](N)C(=O)N[C@H](C)C(=O)N[C@@H]1Cc2ccccc2CN(CC(N)=O)C1=O` was tested. Which Emax did it give?
A: Its Emax is 178%.

Q: With `Cc1cc(O)cc(C)c1C[C@H](N)C(=O)N[C@H](C)C(=O)N[C@@]1(C)Cc2ccccc2CN(CC(N)=O)C1=O` as the molecule, how does the Emax read?
A: Its Emax is 159%.

Q: With `Cc1cc(O)cc(C)c1C[C@H](N)C(=O)N[C@H](C)C(=O)N[C@@H]1C(=O)N(CC(N)=O)Cc2ccccc2[C@@H]1C` as the molecule, how does the Emax read?
A: Its Emax is 191%.

Q: For `Cc1cc(O)cc(C)c1C[C@H](N)C(=O)N[C@H](C)C(=O)N[C@H]1C(=O)N(CC(N)=O)Cc2ccccc2[C@@H]1C`, which Emax is on record?
A: The Emax was 149%.

These molecules were tested against Delta-type opioid receptor (Homo sapiens, UniProt P41143) (assay: Agonist activity at delta-type opioid receptor).
Delta-type opioid receptor (Homo sapiens, UniProt P41143), sequence (P41143 whole entry): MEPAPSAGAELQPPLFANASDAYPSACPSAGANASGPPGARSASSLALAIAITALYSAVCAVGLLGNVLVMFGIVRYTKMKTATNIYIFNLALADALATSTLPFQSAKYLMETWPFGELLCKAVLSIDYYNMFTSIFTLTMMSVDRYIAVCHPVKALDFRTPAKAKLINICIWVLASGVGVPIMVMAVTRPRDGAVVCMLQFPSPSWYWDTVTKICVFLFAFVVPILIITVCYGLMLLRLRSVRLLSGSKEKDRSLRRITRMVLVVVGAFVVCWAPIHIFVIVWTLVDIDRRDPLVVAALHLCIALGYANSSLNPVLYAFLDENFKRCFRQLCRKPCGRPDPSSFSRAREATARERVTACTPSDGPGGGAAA
Assay type: functional

Q: `C[C@@H](NC(=O)[C@@H](N)Cc1ccc(O)cc1)C(=O)NC1Cc2ccccc2CN(CC(=O)N[C@@H](Cc2ccc(O)cc2)C(=O)N2CCC[C@H]2C(=O)N[C@@H](CO)C(N)=O)C1=O` (some centres undefined) was tested. Which IC50 did it give?
A: The IC50 was 17.4 nM.

Each molecule was assayed against Mu-type opioid receptor (Homo sapiens, UniProt P35372) (assay: Agonist activity at Mu-type opioid receptor).
Mu-type opioid receptor (Homo sapiens, UniProt P35372), sequence (P35372 whole entry): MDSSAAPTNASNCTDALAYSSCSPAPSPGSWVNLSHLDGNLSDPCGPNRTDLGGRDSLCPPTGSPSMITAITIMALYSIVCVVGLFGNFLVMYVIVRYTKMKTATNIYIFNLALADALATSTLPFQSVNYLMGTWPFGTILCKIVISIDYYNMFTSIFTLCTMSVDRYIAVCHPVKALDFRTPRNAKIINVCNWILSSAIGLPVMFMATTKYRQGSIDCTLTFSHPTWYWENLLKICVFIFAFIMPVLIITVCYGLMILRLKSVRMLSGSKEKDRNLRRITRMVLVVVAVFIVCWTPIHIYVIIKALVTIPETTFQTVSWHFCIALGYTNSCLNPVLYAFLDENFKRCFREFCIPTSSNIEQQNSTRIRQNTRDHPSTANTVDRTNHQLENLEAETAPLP
Assay type: functional

Q: `C[C@@H](NC(=O)[C@@H](N)Cc1ccc(O)cc1)C(=O)NC1Cc2ccccc2CN(CC(=O)N[C@@H](Cc2ccc(O)cc2)C(=O)N2CCC[C@H]2C(=O)N[C@@H](CO)C(N)=O)C1=O` (some centres undefined) was tested. Which IC50 did it give?
A: Its IC50 is 11 nM.

Q: `C[C@H](C(=O)NC1Cc2ccccc2CN(CC(N)=O)C1=O)N1Cc2cc(O)ccc2CC(N)C1=O` (some centres undefined) was tested. Which IC50 did it give?
A: The IC50 was 20.8 nM.

What follows are molecules tested against Mu-type opioid receptor (Cavia porcellus, UniProt P97266) (assay: Agonist activity at guinea pig ileum Mu-type opioid receptor).
Mu-type opioid receptor (Cavia porcellus, UniProt P97266), sequence (P97266 whole entry): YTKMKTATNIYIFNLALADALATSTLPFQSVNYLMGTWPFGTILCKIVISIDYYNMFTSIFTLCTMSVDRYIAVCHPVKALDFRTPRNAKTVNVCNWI
Assay type: functional, tissue-based

Q: For `C[C@H](C(=O)NC1Cc2ccccc2CN(CC(N)=O)C1=O)N1Cc2cc(O)ccc2CC(N)C1=O` (some centres undefined), which IC50 is on record?
A: Its IC50 is 3.64 nM.

Each molecule was assayed against T1, Mu-type opioid receptor (assay: Displacement of [3H]DAMGO from rat brain Mu-type opioid receptor by liquid scintillation counting).
Outline: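 Wistar male rat (250–300 g) brain membrane homogenate, 0.2–0.4 mg protein/tube, with 0.5 nM [3H]DAMGO and competitor 10^-11–10^-5 M in 50 mM Tris-HCl pH 7.4, 1 h at 25 °C. Stopped by GF/C filtration, ice-cold Tris washes, scintillation counted. Nonspecific binding with 10 μM naloxone; duplicate runs, one/two-site competition fit for Ki.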

Q: Which Ki does the source give for `Cc1cc(O)cc(C)c1C[C@H](N)C(=O)N[C@H](C)C(=O)N[C@H]1C(=O)N(CC(N)=O)Cc2ccccc2[C@H]1C` here?
A: Its Ki is 0.4 nM.

Q: With `Cc1cc(O)cc(C)c1C[C@H](N)C(=O)N[C@H](C)C(=O)N[C@@H]1C(=O)N(CC(N)=O)Cc2ccccc2[C@H]1C` as the molecule, how does the Ki read?
A: The Ki was 14 nM.

Q: Which Ki does the source give for `Cc1cc(O)cc(C)c1C[C@H](N)C(=O)N[C@H](C)C(=O)N[C@]1(C)Cc2ccccc2CN(CC(N)=O)C1=O` here?
A: Its Ki is 0.3 nM.

Q: How did the Ki turn out when `Cc1cc(O)cc(C)c1C[C@H](N)C(=O)N[C@H](C)C(=O)N[C@H]1Cc2ccccc2CN(CC(N)=O)C1=O` was run?
A: The Ki was 0.047 nM.

Q: Which Ki does the source give for `Cc1cc(O)cc(C)c1C[C@H](N)C(=O)N[C@H](C)C(=O)N[C@@H]1Cc2ccccc2CN(CC(N)=O)C1=O` here?
A: The Ki was 0.33 nM.

Q: Which Ki does the source give for `Cc1cc(O)cc(C)c1C[C@H](N)C(=O)N[C@H](C)C(=O)N[C@@]1(C)Cc2ccccc2CN(CC(N)=O)C1=O` here?
A: The Ki was 4.6 nM.

Q: For `Cc1cc(O)cc(C)c1C[C@H](N)C(=O)N[C@H](C)C(=O)N[C@@H]1C(=O)N(CC(N)=O)Cc2ccccc2[C@@H]1C`, which Ki is on record?
A: Its Ki is 0.025 nM.

Q: `Cc1cc(O)cc(C)c1C[C@H](N)C(=O)N[C@H](C)C(=O)N[C@H]1C(=O)N(CC(N)=O)Cc2ccccc2[C@@H]1C` was tested. Which Ki did it give?
A: The Ki was 0.025 nM.
